# From PubChem
# Not all results are given here.
# Apaf1 activ: activators of human Apaf-1 apoptosome, primary screen, biochemical, DEVD-Rh110 fluorescence, uHTS; Apoptotic protease-activating factor 1 (Homo sapiens), O14727; Apaf-1 apoptosome caspase-3 activation; hits give low values; activity change, negative = activation, % at 20 µM; hit rate 0.31% among 330,000; AID 489031, 2010;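 active = activity change at or below -40% at 20 µM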
# Target sequence (O14727 whole entry, looked up): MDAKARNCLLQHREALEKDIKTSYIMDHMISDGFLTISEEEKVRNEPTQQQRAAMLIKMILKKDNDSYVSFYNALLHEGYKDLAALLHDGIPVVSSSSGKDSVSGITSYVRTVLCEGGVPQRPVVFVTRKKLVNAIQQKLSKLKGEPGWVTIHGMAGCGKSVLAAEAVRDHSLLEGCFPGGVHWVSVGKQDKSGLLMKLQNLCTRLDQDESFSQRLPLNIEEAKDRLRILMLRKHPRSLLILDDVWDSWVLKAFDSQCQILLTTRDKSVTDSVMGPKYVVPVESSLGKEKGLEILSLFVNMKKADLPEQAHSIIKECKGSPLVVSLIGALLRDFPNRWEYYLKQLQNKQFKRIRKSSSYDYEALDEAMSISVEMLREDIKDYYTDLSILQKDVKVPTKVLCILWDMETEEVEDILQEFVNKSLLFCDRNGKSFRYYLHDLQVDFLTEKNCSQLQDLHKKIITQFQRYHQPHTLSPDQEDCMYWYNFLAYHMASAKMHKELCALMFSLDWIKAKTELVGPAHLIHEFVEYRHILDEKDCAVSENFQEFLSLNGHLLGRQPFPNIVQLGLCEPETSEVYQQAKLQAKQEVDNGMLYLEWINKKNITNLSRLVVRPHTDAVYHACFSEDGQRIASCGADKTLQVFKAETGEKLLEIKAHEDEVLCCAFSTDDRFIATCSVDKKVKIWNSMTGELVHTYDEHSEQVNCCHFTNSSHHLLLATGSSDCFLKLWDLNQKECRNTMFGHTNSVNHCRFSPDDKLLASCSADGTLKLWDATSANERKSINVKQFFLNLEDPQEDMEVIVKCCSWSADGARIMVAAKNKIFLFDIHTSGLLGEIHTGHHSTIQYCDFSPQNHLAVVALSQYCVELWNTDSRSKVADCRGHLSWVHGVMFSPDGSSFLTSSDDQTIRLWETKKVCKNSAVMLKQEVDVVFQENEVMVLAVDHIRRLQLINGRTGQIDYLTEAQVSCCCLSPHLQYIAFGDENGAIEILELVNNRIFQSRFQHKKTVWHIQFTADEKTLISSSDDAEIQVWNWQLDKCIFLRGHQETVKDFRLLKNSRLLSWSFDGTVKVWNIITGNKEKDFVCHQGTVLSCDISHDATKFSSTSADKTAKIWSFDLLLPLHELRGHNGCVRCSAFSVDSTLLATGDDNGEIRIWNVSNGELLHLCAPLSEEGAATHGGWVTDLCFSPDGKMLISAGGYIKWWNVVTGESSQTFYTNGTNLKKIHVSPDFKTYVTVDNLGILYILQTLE
#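 System: Reconstituted apoptosome of Apaf-1, cytochrome c, caspase-9, procaspase-3 | Reagent: dATP, cytochrome c, and (Z-DEVD)2-Rh110 caspase-3 substrate | Times: 30 min compound preincubation and 50 min reaction, both room temperature | Detection: Caspase-3-released Rh110 fluorescence, 540 nm emission, 480 nm excitation | Measure: Caspase-3 activity via Apaf-1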
# Rh110 interf act: Rh110 fluorescence interference by putative Apaf-1 activators, confirmation, artefact control for Apaf-1 activator project, biochemical, 20 µM; quenched caspase reaction, Ex480/Em540; shares compounds with Apaf1 activ; 980 tested, under 10 active; fluorescence interference (activity change), % at 20 µM, hits read low;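 active = mean activity change at or below -40% when tested at 20 µM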
# Apaf-1 act conf: Apaf-1 activators, single-dose retest, confirmation, biochemical, fluorescence, DEVD-Rh110, 20 µM. shares compounds with Apaf1 activ. reconstituted apoptosome caspase-3 activity; hits give low values. activity change, negative = activation, % at 20 µM. hit rate 5% among 980. AID 504617, 2011;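 active = mean activity change at or below -40%, meaning activation of 40% or more, at 20 µM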
# Numbers without * were called inactive; nt = no result given.
SMILES,Apaf1 activ,Rh110 interf act,Apaf-1 act conf
COC1=C(Nc2ccc(C)cc2)C(=O)c2ccccc2C1=O,61.5,nt,nt
COc1ccc(NC(=S)Nc2ccc3nsnc3c2)cc1,96.5,nt,nt
CN(C)CC/C=C1\c2ccccc2Sc2ccc(Cl)cc21,49.1,nt,nt
CC(C)(C)CC(C)(C)c1ccc(OCCOCC[N+](C)(C)Cc2ccccc2)cc1,81.7,nt,nt
O=C(COc1ccc(-c2ccccc2)cc1)NNC(=O)Nc1ccc(F)cc1F,-53.7*,3.6,16.5
O=C(O)c1cc(O)c2c(c1)[C@@H]([C@H]1c3cc(C(=O)O)cc(O)c3C(=O)c3c(O[C@@H]4O[C@H](CO)[C@@H](O)[C@H](O)[C@H]4O)cccc31)c1cccc(O[C@@H]3O[C@H](CO)[C@@H](O)[C@H](O)[C@H]3O)c1C2=O,98.7,nt,nt
Cc1cc(N2CCCC2)ccc1NC(=O)COc1ccccc1,52.2,nt,nt
C#CCOCCOCCOCCNc1nc(N2CCN(C(=O)[C@H]([C@@H](C)CC)n3cc([C@@H](N)Cc4ccc(O)cc4)nn3)CC2)nc(N2CCN(C(=O)[C@H](CCCCN)n3cc([C@@H](N)CO)nn3)CC2)n1,52.3,nt,nt
CCC(CN(C)C)Oc1cc(NCc2ccccc2)c2ncn(C(C)C)c2c1 (centres undefined),97.9,nt,nt
CCC1(C)NC(=O)N(CC(=O)N2CCC(Cc3ccccc3)CC2)C1=O (centres undefined),58.3,nt,nt
C/C(=N\Nc1ccc([N+](=O)[O-])cc1)c1ccc(C#N)cc1,-44.0*,6.1,1.6
CC(=O)[C@@H]1[C@@H]2C(=O)N(Cc3ccccc3)C(=O)[C@@H]2C2c3ccccc3C=CN21 (some centres undefined),67.4,nt,nt
NC(=O)c1c(NC(=O)CCCn2cnc([N+](=O)[O-])n2)sc2c1CCCC2,-90.3*,-1.0,16.0
Cc1nn(Cc2c(F)c(F)c(F)c(F)c2F)c(C)c1NC(=O)c1ccc(COc2ccc(Cl)cc2Cl)o1,46.3,nt,nt
COc1ccc(NC(=O)NNc2cc(N3CCOCC3)nc(N3CCOCC3)n2)cc1,51.6,nt,nt
CN(C)CCN(C(=O)c1cccc2ccccc12)c1nc2cc3c(cc2s1)OCO3,51.8,nt,nt
COc1ccc(OCc2cc(C(=O)N3CCSCC3)no2)c(Cl)c1,-153.2*,7.3,12.8
O=C(CSc1nc(=O)n2ccccc2n1)NCc1ccccc1Cl,48.5,nt,nt
Cc1cc(C)c(S(=O)(=O)NCc2ccc3c(c2)cc(C)n3C)c(C)c1,44.0,nt,nt
CCCN1C(=O)/C(=C/c2cc(C)n(C)c2C)SC1=Nc1ccc(OC)cc1,40.7,nt,nt
CCc1cc2c(=O)nc3n(c2s1)Cc1ccccc1/C3=C(/O)c1cccc([N+](=O)[O-])c1,-198.2*,-0.3,23.9
O=C1Cc2ccccc2C(=O)N1OCc1ccc(Cl)cc1Cl,67.6,nt,nt
Cc1cn([C@H]2C[C@H](N=[N+]=[N-])[C@@H](CO)O2)c(=O)[nH]c1=O,-43.4*,6.4,-2.8
CC(=O)N1CCN(C(=S)NC(=O)C23CC4CC(CC(C4)C2)C3)CC1,47.5,nt,nt
O=C(Cc1cc(=O)[nH][nH]1)N/N=C/c1c(Cl)cccc1Cl,64.3,nt,nt
SMILES,Apaf1 activ,Rh110 interf act,Apaf-1 act conf
COc1ccc(NS(=O)(=O)c2cccc(C(=O)N3CCCCCCC3)c2)cc1,45.2,nt,nt
Cc1cccc(/C=N/Nc2cc(N3CCOCC3)nc(N3CCOCC3)n2)c1,67.6,nt,nt
CCc1ccc(S(=O)(=O)/N=C2\C=C(Nc3ccc(C(=O)O)cc3)C(=O)c3ccccc32)cc1,96.4,nt,nt
COc1cc(/C=C/c2cc[n+](C)cc2)ccc1OCC(=O)Nc1ccc(Cl)c(Cl)c1,73.0,nt,nt
CN(C)c1ccc(N/C=C/C(=O)C(C)(C)C)cc1,53.4,nt,nt
COc1ccc(-c2noc(COc3ccc4ccccc4c3Br)n2)cc1OC,-135.7*,0.0,7.5
Nc1c2c(nc3ccccc13)CCCC2,-4.0,nt,nt
Nc1c(C(=O)NCc2ccc3c(c2)OCO3)c2nc3ccccc3nc2n1CCCN1CCOCC1,90.3,nt,nt
O=S(=O)(c1ccc(Br)cc1)N1CCN(c2ccc3nnc(-c4ccccc4)n3n2)CC1,40.8,nt,nt
Cc1cc(-c2ccccc2C(=O)NC2CCCCC2)on1,-148.5*,9.3,7.6
O=c1[nH]c(CN2CCc3ccccc3C2)nc2ccccc12,64.7,nt,nt
Cn1ccc2cc3c(cc21)CCN3C(=O)Nc1cccnc1,66.0,nt,nt
COc1ccc(NC(=O)CSc2nc3c(c(-c4cccs4)c2C#N)CN(C)CC3)cc1OC,66.9,nt,nt
Cc1ccc(Sc2cc(Cl)nc(N)n2)cc1,-386.6*,19.1,8.4
CNC(=O)NCC12CC3CC(CC(C3)C1)C2,-293.1*,9.6,10.2
CCCc1cc(=O)oc2c3c(c4c(c12)OC(C)(C)C=C4)OC(C)C(C)C3O (centres undefined),52.7,nt,nt
Cn1c2ccccc2c(=O)n2c(=O)c3ccccc3cc12,98.3,nt,nt
CCCCCn1c(NC(=O)c2ccco2)c(S(=O)(=O)c2ccc(C)cc2)c2nc3ccccc3nc21,62.8,nt,nt
COc1ccc(-n2nc3cc(N)c(Br)cc3n2)cc1,69.1,nt,nt
Cc1c(/C(O)=C2/C(=O)C(=O)N(CCN3CCOCC3)C2c2cccs2)cnn1-c1ccccc1 (centres undefined),-424.1*,16.7,15.6
COc1ccc(/C=N/NC(=O)c2nn(-c3ccc(Cl)cc3)c(=O)c3c(N)scc23)cc1,53.8,nt,nt
C=C(C)Cc1c(C)c(C#N)c2[nH]c3ccccc3n2c1=O,62.0,nt,nt
CC(C)N1CCN(Cc2cnc(-c3ccccc3)s2)CC1CCO (centres undefined),-45.5*,0.1,8.8
CCOC(=O)c1ccc(NC(=S)NC(=O)c2nn(CC)cc2Br)cc1,-51.0*,-0.2,11.0
NC1=NC[C@H](CC2CCCCC2)N1CCc1cc(C(F)(F)F)cc(C(F)(F)F)c1,73.9,nt,nt
SMILES,Apaf1 activ,Rh110 interf act,Apaf-1 act conf
CCCC(CCC)C(=O)O,-6.2,nt,nt
CC1CC(C)(C)NC(=O)O1 (centres undefined),-88.4*,5.0,10.1
COc1ccc(-c2cn(Cc3ccc4ccccc4c3)nn2)cc1,-123.1*,3.7,8.1
Clc1ccc(CSc2nnc3ccccn23)c(Cl)c1,-40.1*,7.4,15.2
O=C(O)c1ccc(NC2=C/C(=N/S(=O)(=O)c3ccccc3)c3ccccc3C2=O)cc1,96.0,nt,nt
COC(=O)c1cc(C)nc2c1C(=O)C(=O)C=C2N1CCOCC1,98.5,nt,nt
COc1ccccc1NC(=O)Nc1ccc(C(=O)N2CCCCC2)cc1,-80.1*,-0.7,13.2
CCN(CC(=O)Nc1ccc2c(c1)OCCO2)C(=O)/C=C/c1ccc(OC)cc1OC,64.0,nt,nt
Cc1ccc(-n2nnnc2SCC(=O)N2CCNC2=O)cc1C,-448.3*,8.7,8.8
CCc1ccc(Nc2n[n+](-c3ccccc3)c(-c3c(Cl)cccc3Cl)s2)cc1,43.6,nt,nt
CCC1CCCCN1C(=O)COc1ccc(N(C)S(=O)(=O)c2ccc(C)cc2)cc1 (centres undefined),50.9,nt,nt
CC1=NN(c2ccc(Br)cc2)C(=O)/C1=C/c1cccs1,96.0,nt,nt
COc1ccc(/C=C2/C(=O)N(c3ccccc3)N=C2C)cc1,96.2,nt,nt
O=C1CC(CC(=O)N/N=C/c2ccccc2[N+](=O)[O-])=NN1,45.9,nt,nt
COc1c(Cl)cc(Cl)cc1C(=O)Nc1ccccc1N1CCN(C(C)=O)CC1,-325.3*,-2.3,11.6
Cc1cc(C)n(CCNC(=O)C2CCC(=O)N(CCc3cccc(F)c3)C2)n1 (centres undefined),-455.6*,13.7,15.8
C=CCN(CC=C)Cc1c(O)ccc2c1oc(=O)c1ccccc12,46.8,nt,nt
CCO/C=C1/C(=O)N(Cc2ccccc2)C(=O)c2ccccc21,61.7,nt,nt
